Measured values reported in ChEMBL document CHEMBL3352487, “Synthesis, antibacterial activity, and biological evaluation of formyl hydroxyamino derivatives as novel potent peptide deformylase inhibitors against drug-resistant bacteria” (Eur J Med Chem, 2014).
In brackets after ≈: the same amount, converted by molar mass.

Tests used:
Assay type in all cases: functional
Staphylococcus aureus [1] = assay: Antimicrobial activity against Staphylococcus aureus after 24 hrs by broth microdilution method
In short: (§1)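 Broth microdilution following NCCLS M7-A4; ATCC strains and clinical isolates from a provincial hospital.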

Staphylococcus aureus [2] = assay: Antimicrobial activity against methicillin-susceptible Staphylococcus aureus after 24 hrs by broth microdilution method; in short: as §1
Staphylococcus aureus [3] = assay: Antimicrobial activity against methicillin-resistant Staphylococcus aureus after 24 hrs by broth microdilution method
In short: (§2)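 Broth microdilution following NCCLS M7-A4, using ATCC strains and clinical isolates from a provincial hospital.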

[4] = system: Staphylococcus epidermidis; assay: Antimicrobial activity against methicillin-resistant Staphylococcus epidermidis after 24 hrs by broth microdilution method; in short: as §2
[5] = system: Staphylococcus epidermidis; assay: Antimicrobial activity against methicillin-susceptible Staphylococcus epidermidis after 24 hrs by broth microdilution method; in short: as §1
Enterococcus faecalis = assay: Antimicrobial activity against Enterococcus faecalis after 24 hrs by broth microdilution method; in short: as §1
Moraxella catarrhalis = assay: Antimicrobial activity against Moraxella catarrhalis after 24 hrs by broth microdilution method; in short: as §1
Streptococcus pneumoniae = assay: Antimicrobial activity against penicillin-resistant Streptococcus pneumoniae after 24 hrs by broth microdilution method; in short: as §2
[6] = system: Staphylococcus epidermidis; assay: Antimicrobial activity against Staphylococcus epidermidis after 24 hrs by broth microdilution method; in short: as §1
Escherichia coli [7] = assay: Antimicrobial activity against Escherichia coli isolate 1 after 24 hrs by broth microdilution method; settings: isolate 1, 24 h; in short: as §1
Escherichia coli [8] = assay: Antimicrobial activity against Escherichia coli isolate 2 after 24 hrs by broth microdilution method; settings: isolate 2, 24 h; in short: as §1

Structure (SMILES) | MIC (Staphylococcus aureus [1]) | MIC (Staphylococcus aureus [2]) | MIC (Staphylococcus aureus [3]) | MIC [4] | MIC [5] | MIC (Enterococcus faecalis) | MIC (Moraxella catarrhalis) | MIC (Streptococcus pneumoniae) | MIC [6] | MIC (Escherichia coli [7]) | MIC (Escherichia coli [8])
CCCC[C@H](CN(O)C=O)C(=O)N1C[C@@H](C)C[C@H]1C(=O)Nc1ccc(F)c[n+]1[O-] | 0.25 µg/mL (≈ 0.609 µM) | 0.25 µg/mL (≈ 0.609 µM) | 0.25 µg/mL (≈ 0.609 µM) | 0.5 µg/mL (≈ 1.22 µM) | 0.0625 µg/mL (≈ 0.152 µM) | 4 µg/mL (≈ 9.75 µM) | 0.03 µg/mL (≈ 0.0731 µM) | 0.03 µg/mL (≈ 0.0731 µM) | – | – | –
CCCC[C@H](CN(O)C=O)C(=O)N1CC=C[C@H]1C(=O)N[C@H](C)c1ccccc1 | 4 µg/mL (≈ 10.3 µM) | 16 µg/mL (≈ 41.3 µM) | 2 µg/mL (≈ 5.16 µM) | – | – | – | – | – | 4 µg/mL (≈ 10.3 µM) | > 64 µg/mL | > 64 µg/mL
C=C1C[C@@H](C(=O)Nc2ccccc2)N(C(=O)[C@H](CCCC)CN(O)C=O)C1 | 1 µg/mL (≈ 2.68 µM) | 4 µg/mL (≈ 10.7 µM) | 0.5 µg/mL (≈ 1.34 µM) | – | – | – | – | – | 1 µg/mL (≈ 2.68 µM) | 64 µg/mL (≈ 171 µM) | > 64 µg/mL
Cc1ccc(NC(=O)[C@@H]2C[C@H]3CCCC[C@@H]3N2C(=O)[C@H](CC2CCCC2)CN(O)C=O)nc1 | 4 µg/mL (≈ 8.76 µM) | 4 µg/mL (≈ 8.76 µM) | 4 µg/mL (≈ 8.76 µM) | 8 µg/mL (≈ 17.5 µM) | 0.5 µg/mL (≈ 1.1 µM) | > 16 µg/mL | 0.5 µg/mL (≈ 1.1 µM) | 0.03 µg/mL (≈ 0.0657 µM) | – | – | –
C=C1C[C@@H](C(=O)Nc2ccc(F)c[n+]2[O-])N(C(=O)[C@H](CCCC)CN(O)C=O)C1 | 1 µg/mL (≈ 2.45 µM) | 4 µg/mL (≈ 9.79 µM) | 0.5 µg/mL (≈ 1.22 µM) | – | – | – | – | – | 1 µg/mL (≈ 2.45 µM) | > 64 µg/mL | > 64 µg/mL
O=CN(O)C[C@@H](CC1CCCC1)C(=O)N1[C@H](C(=O)Nc2ccc(F)cn2)C[C@H]2CCCC[C@@H]21 | 4 µg/mL (≈ 8.69 µM) | 4 µg/mL (≈ 8.69 µM) | 4 µg/mL (≈ 8.69 µM) | 4 µg/mL (≈ 8.69 µM) | 0.25 µg/mL (≈ 0.543 µM) | > 16 µg/mL | 0.03 µg/mL (≈ 0.0651 µM) | 0.03 µg/mL (≈ 0.0651 µM) | – | – | –
CCCC[C@H](CN(O)C=O)C(=O)N1[C@H](C(=O)Nc2ccc(C)cn2)C[C@H]2CCCC[C@@H]21 | 8 µg/mL (≈ 18.6 µM) | 8 µg/mL (≈ 18.6 µM) | 4 µg/mL (≈ 9.29 µM) | 16 µg/mL (≈ 37.2 µM) | 0.5 µg/mL (≈ 1.16 µM) | > 16 µg/mL | 0.03 µg/mL (≈ 0.0697 µM) | 0.03 µg/mL (≈ 0.0697 µM) | – | – | –
CCCC[C@H](CN(O)C=O)C(=O)N1CC=C[C@H]1C(=O)Nc1ccccc1Br | 32 µg/mL (≈ 73 µM) | 4 µg/mL (≈ 9.13 µM) | 1 µg/mL (≈ 2.28 µM) | – | – | – | – | – | 8 µg/mL (≈ 18.3 µM) | > 64 µg/mL | > 64 µg/mL
CCCC[C@H](CN(O)C=O)C(=O)N1CC=C[C@H]1C(=O)Nc1ccc(Br)cc1 | 4 µg/mL (≈ 9.13 µM) | 1 µg/mL (≈ 2.28 µM) | 0.5 µg/mL (≈ 1.14 µM) | – | – | – | – | – | 2 µg/mL (≈ 4.56 µM) | > 64 µg/mL | > 64 µg/mL
C[C@H](NC(=O)[C@@H]1C=CCN1C(=O)[C@H](CC1CCCC1)CN(O)C=O)c1ccccc1 | 4 µg/mL (≈ 9.67 µM) | 16 µg/mL (≈ 38.7 µM) | 4 µg/mL (≈ 9.67 µM) | – | – | – | – | – | 8 µg/mL (≈ 19.3 µM) | > 64 µg/mL | > 64 µg/mL
CN[C@H](CC(C)C)C(=O)N[C@H]1C(=O)N[C@@H](CC(N)=O)C(=O)N[C@H]2C(=O)N[C@H]3C(=O)N[C@H](C(=O)N[C@H](C(=O)O)c4cc(O)cc(O)c4-c4cc3ccc4O)[C@H](O)c3ccc(c(Cl)c3)Oc3cc2cc(c3O[C@@H]2O[C@H](CO)[C@@H](O)[C@H](O)[C@H]2O[C@H]2C[C@](C)(N)[C@H](O)[C@H](C)O2)Oc2ccc(cc2Cl)[C@H]1O [VANCOMYCIN] | – | – | – | – | – | – | – | – | – | > 64 µg/mL | > 64 µg/mL
O=CN(O)C[C@@H](CC1CCCC1)C(=O)N1CC=C[C@H]1C(=O)Nc1ccc(F)cn1 | 0.25 µg/mL (≈ 0.618 µM) | 0.5 µg/mL (≈ 1.24 µM) | 0.125 µg/mL (≈ 0.309 µM) | – | – | – | – | – | 0.125 µg/mL (≈ 0.309 µM) | 32 µg/mL (≈ 79.1 µM) | 16 µg/mL (≈ 39.6 µM)
CCCC[C@H](CN(O)C=O)C(=O)N1CC=C[C@H]1C(=O)Nc1ccc(OC)cc1 | 0.5 µg/mL (≈ 1.28 µM) | 2 µg/mL (≈ 5.14 µM) | 1 µg/mL (≈ 2.57 µM) | – | – | – | – | – | 2 µg/mL (≈ 5.14 µM) | > 64 µg/mL | > 64 µg/mL
C[C@H]1C[C@@H](C(=O)Nc2ccc(F)c[n+]2[O-])N(C(=O)[C@H](CC2CCCC2)CN(O)C=O)C1 | 0.5 µg/mL (≈ 1.15 µM) | 0.5 µg/mL (≈ 1.15 µM) | 0.5 µg/mL (≈ 1.15 µM) | 1 µg/mL (≈ 2.29 µM) | 1 µg/mL (≈ 2.29 µM) | 2 µg/mL (≈ 4.58 µM) | 0.5 µg/mL (≈ 1.15 µM) | 0.03 µg/mL (≈ 0.0687 µM) | – | – | –
CCCC[C@H](CN(O)C=O)C(=O)N1CC=C[C@H]1C(=O)Nc1ccc(F)cc1 | 2 µg/mL (≈ 5.3 µM) | 2 µg/mL (≈ 5.3 µM) | 1 µg/mL (≈ 2.65 µM) | – | – | – | – | – | 4 µg/mL (≈ 10.6 µM) | > 64 µg/mL | 64 µg/mL (≈ 170 µM)
CC1(C)S[C@@H]2[C@H](NC(=O)Cc3ccccc3)C(=O)N2[C@H]1C(=O)O [PENICILLIN G] | 0.0625 µg/mL (≈ 0.187 µM) | 1 µg/mL (≈ 2.99 µM) | 64 µg/mL (≈ 191 µM) | – | – | – | – | – | 2 µg/mL (≈ 5.98 µM) | > 64 µg/mL | > 64 µg/mL
Cc1cnc(NC(=O)[C@@H]2C[C@H](F)CN2C(=O)[C@H](CC2CCCC2)CN(O)C=O)s1 | 1 µg/mL (≈ 2.34 µM) | 0.5 µg/mL (≈ 1.17 µM) | 0.5 µg/mL (≈ 1.17 µM) | 1 µg/mL (≈ 2.34 µM) | 0.125 µg/mL (≈ 0.293 µM) | > 16 µg/mL | 0.125 µg/mL (≈ 0.293 µM) | 0.03 µg/mL (≈ 0.0703 µM) | – | – | –
CCCC[C@H](CN(O)C=O)C(=O)N1CC=C[C@H]1C(=O)N[C@@H](C)c1ccccc1 | 4 µg/mL (≈ 10.3 µM) | 16 µg/mL (≈ 41.3 µM) | 8 µg/mL (≈ 20.6 µM) | – | – | – | – | – | 8 µg/mL (≈ 20.6 µM) | > 64 µg/mL | > 64 µg/mL
